Compound activity: PubChem, Sanford-Burnham Center for Chemical Genomics
Lipid droplet: modulators of hepatic lipid droplet formation | AML12 mouse hepatocytes, oleate lipid droplets, BODIPY imaging | inhibition, % at 6.5 µM | 240,000 tested, 0.4% active | AID 1656;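 active means lipid droplet intensity inhibited by at least 50%, with more than 500 cells counted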
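Assay system: AML12 mouse liver cells | Compound: 6.5 µM single-point dosing | Schedule: Overnight exposure | Technique: Fluorescence imaging, 20x objective, two fields per well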
TAG inh: reduces triacylglycerol accumulation in H9c2 cells. inhibition, % at 12.5 µM. 230,000 tested, 0.66% active. Nile Red lipid (TAG) fluorescence; cells loaded with 200 µM oleic acid;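 active means pattern-corrected inhibition of lipid staining of at least 50% with the nuclear-stain viability signal not falling by more than 50%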
hiPSC survival: increases survival of single human iPS cells. hiPSC single-cell survival, ATPlite luminescence; 100% = ROCK inhibitor wells, 0% = DMSO. survival enhancement, % at 20 µM. 360,000 tested, 0.044% active. AID 602274; in the data active means survival enhancement above about 18%;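 further: cells exposed to compounds for 16 hours before the ATP read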
697 NFkB inh: lowers PMA/ionomycin-induced NF-kB signal in 697 B cells. 330,000 tested, 0.33% active. inhibition, % at 4 µM. AID 435022. 697 B-cell NF-kB luciferase reporter, 16 h; in the data active means inhibition above about 35%
Jurkat NFkB inh: lowers PMA/ionomycin-induced NF-kB signal in Jurkat cells | PMA/ionomycin-induced NF-kB luciferase reporter, luminescence | inhibition, % at 4 µM | 330,000 tested, 0.53% active; in the data active means inhibition above about 50%
Gli-Sufu antag: blocks Gli-Sufu signaling in a luciferase reporter; 340,000 tested, 0.74% active; Sufu-KO-LIGHT fibroblasts, Gli luciferase reporter luminescence; AID 588413; inhibition, % at 5 µM;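 active means inhibition above about 55%, limit read from the data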
Jurkat NFkB conf: lowers PMA/ionomycin-induced NF-kB signal in Jurkat cells | Jurkat NF-kB luciferase, 16 h | 2,700 tested, 27% active | inhibition, % at 4 µM | AID 435020 | shares compounds with Jurkat NFkB inh;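 active means inhibition reaching about 45% at 4 µM in either replicate, limit read from the data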
Of the large screens only hits and unclear results are named; the others gave an inactive call (follow-up assays come after a bar, where shown). Hits are enriched below; roughly 1.8% of the tested compounds scored in any of these assays.

CCCN(CCC)C1=CC(=[N+]2CCCC2)CC(C)(C)C1	Jurkat NFkB inh 69, Gli-Sufu antag 82 (no result: TAG inh) | Jurkat NFkB conf inactive
Cc1c(Cl)cccc1NC(=S)N(CCN(C)C)C(C)c1ccco1 (stereo unspecified)	none
O=C(NCc1cccs1)C1CCC(CNS(=O)(=O)c2ccccc2)CC1 (stereo unspecified)	none
CC(=O)c1sc(NC(=O)COc2ccc(C)c(C)c2)nc1C	none (no result: TAG inh)
O=C(/C=C/c1ccccc1)c1c[nH]c2ccccc12	none | Jurkat NFkB conf inactive
CCn1c(C)cc(C(=O)CN2C(=O)c3ccccc3S2(=O)=O)c1C	Jurkat NFkB inh 69, Gli-Sufu antag 64 (no result: Lipid droplet) | Jurkat NFkB conf inactive
COc1cc(C(=O)Nc2ccc3c(c2)ncn3C)cc(OC)c1OC	Jurkat NFkB inh 52 (no result: TAG inh, Gli-Sufu antag) | Jurkat NFkB conf inactive
COc1ccccc1C(=O)NC(=O)COC(=O)c1cccc(C)c1O	none (no result: Lipid droplet)
O=C(N/N=C/C(Cl)=C\c1ccccc1)c1cccs1	none | Jurkat NFkB conf inactive
O=C(O)c1ccccc1/C=N/Nc1ccc(S(=O)(=O)N2CCOCC2)cc1[N+](=O)[O-]	none
COc1ccc(CC(=O)Nc2cccc(-c3nnc(-c4cccc(C)c4)o3)c2)cc1OC	Jurkat NFkB inh 51 (no result: TAG inh) | Jurkat NFkB conf 61
CCC(=O)Nc1nonc1-c1nc2ccccc2n1Cc1ccccc1	none
O=C(Nc1cccc(Oc2ccccc2)c1)C1Cc2c(-c3ccc4c(c3)OCO4)ccnc2O1 (stereo unspecified)	none (no result: Lipid droplet, 697 NFkB inh, Jurkat NFkB inh, Gli-Sufu antag)
Cc1ccc(S(=O)(=O)/N=C2\C=C(Nc3ccc(O)cc3)C(=O)c3ccccc32)cc1	Jurkat NFkB inh 64, Gli-Sufu antag 94 (no result: Lipid droplet) | Jurkat NFkB conf 99
COc1ccccc1-n1cnc2cc(NCc3cccs3)ccc21	TAG inh 58, Jurkat NFkB inh 51 | Jurkat NFkB conf inactive
CCOc1cc(S(=O)(=O)NCc2ccc(OC)cc2)c(OCC)cc1-n1cnnn1	Jurkat NFkB inh 57 (no result: TAG inh) | Jurkat NFkB conf inactive
COc1cccc(NC2C=CS(=O)(=O)C2)c1 (stereo unspecified)	none
CN1C(=O)C2(Oc3ccccc3C3CC(c4ccccc4)=NN32)c2ccccc21 (stereo unspecified)	none (no result: Lipid droplet)
Oc1ccc(F)cc1-c1cc(-c2ccc3c(c2)OCCO3)n[nH]1	none | Jurkat NFkB conf inactive
N#Cc1cc2cc3c(cc2nc1SCC(=O)N1CCCC1)OCCO3	none (no result: TAG inh) | Jurkat NFkB conf inactive
CCCc1nnc(SCC(=O)N2CCCCC2C)n1CCOC (stereo unspecified)	none
O=C(N/N=C/c1ccccn1)c1cc(-c2ccc(Br)cc2)nc2ccccc12	Jurkat NFkB inh 54, Gli-Sufu antag 72 | Jurkat NFkB conf inactive
Cc1ccsc1C(=O)N/N=C/c1ccc2c(c1)OCO2	none (no result: TAG inh) | Jurkat NFkB conf inactive
COc1ccccc1S(=O)(=O)Cc1ccc(C(=O)N2CCN(c3ccc(C)cc3)C(C)C2)o1 (stereo unspecified)	none
COc1ccc(CNC(=O)CCCCCNC(=O)N2CCn3c2nc2ccccc23)cc1	none (no result: TAG inh)
CCN(CC)N=Nc1ccc(S(=O)(=O)Nc2nc(C)cc(C)n2)cc1	none (no result: TAG inh)
COc1cccc(N2CCN(c3ncnc4c3cnn4-c3ccc(C)cc3C)CC2)c1	Jurkat NFkB inh 87 (no result: Lipid droplet) | Jurkat NFkB conf 70
O=S(=O)(/N=C(/Nc1nc2ccccc2s1)c1ccccc1)c1ccccc1	none (no result: Lipid droplet) | Jurkat NFkB conf inactive
O=C(O)c1ccc(N/N=C/c2ccc3c(c2)OCO3)cc1	Jurkat NFkB inh 75 (no result: TAG inh) | Jurkat NFkB conf inactive
COc1ccc(S(=O)(=O)Cc2ccc(C(=O)N3CCN(c4cccc(C)c4C)CC3)o2)cc1	none
O=C(COc1ccc2c(-c3ccccc3)cc(=O)oc2c1)Nc1cccnc1	Jurkat NFkB inh 50 (no result: TAG inh) | Jurkat NFkB conf 48
C/C(=N\Nc1nc(C(C)(C)C)cs1)c1ccccc1	none (no result: TAG inh) | Jurkat NFkB conf inactive
Cc1ccc2nc(SCC(=O)Nc3cc(C(F)(F)F)ccc3N3CCOCC3)[nH]c2c1	Jurkat NFkB inh 52 | Jurkat NFkB conf 56
CN(CCOc1ccc(-c2ccn(S(=O)(=O)c3ccc(Cl)cc3)n2)cc1)c1ccccn1	none (no result: Lipid droplet)
O=C(Nc1ccc(Cl)cc1Cl)c1cc2ccccc2o1	none (no result: TAG inh) | Jurkat NFkB conf inactive
CCNS(=O)(=O)c1ccc(CCC(=O)NCc2ccc(C)cc2)cc1	none
O=c1c2ccccc2oc2ccc(Oc3ccccc3)cc12	none (no result: Lipid droplet) | Jurkat NFkB conf inactive
O=C(CCCC(=O)c1ccc(O)cc1)c1ccc(O)cc1	none (no result: Lipid droplet) | Jurkat NFkB conf inactive
CCOC(=O)C1CCCN(C(=O)CCc2nnc(-c3ccc(C(C)=O)s3)o2)C1 (stereo unspecified)	none (no result: TAG inh)
O=C(Nc1cccnc1)c1c(F)c(F)c(F)c(F)c1F	none (no result: TAG inh)
CCOc1ccc(-n2ccn(CC(=O)NCCc3ccccc3)c(=O)c2=O)cc1	none (no result: Lipid droplet)
CSC1=C(C#N)C(c2ccccc2Cl)C2=C(N1)c1ccccc1C2=O (stereo unspecified)	none (no result: Lipid droplet)
Cc1cc(NC(=O)CCCC(=O)Nc2ccc(F)cc2)no1	none
CCOC(=O)c1c(C)c(C(=O)Nc2ccc3c(c2)OCO3)c(C)n1C	none (no result: Lipid droplet, TAG inh)
Cc1ccc(NC(=S)NNC(=S)Nc2ccc(C)cc2C)cc1	Lipid droplet inconclusive, Jurkat NFkB inh 66 | Jurkat NFkB conf inactive
C(=N/n1c2ccccc2c2ccccc21)/c1ccco1	none
O=C(Nc1ccc(S(=O)(=O)N2CCCc3ccccc32)cc1)C1CCCO1 (stereo unspecified)	none (no result: TAG inh)
O=C(NC1CCCCC1)c1ccc(-c2cccc([N+](=O)[O-])c2)o1	none (no result: TAG inh) | Jurkat NFkB conf inactive
COc1ccc(C(=O)CCNc2ccc(F)cc2)cc1	Jurkat NFkB inh 70 | Jurkat NFkB conf inactive
CCOc1ccc(/C=N/Nc2cc(N3CCOCC3)ncn2)c(O)c1	none (no result: Lipid droplet, 697 NFkB inh, Jurkat NFkB inh, Gli-Sufu antag)
O=C(CCc1nnc2ccc(N3CCCC3)nn12)Nc1cc(F)ccc1F	none (no result: TAG inh)
COc1cc(OC)cc(-c2cc3cc4c(cc3cn2)OCO4)c1	none (no result: Lipid droplet)
Fc1ccccc1CSc1nnc(-c2ccccc2)o1	none | Jurkat NFkB conf inactive
CCOC(=O)CSC1=C(C#N)C(c2ccc(Cl)cc2)CC(=O)N1 (stereo unspecified)	none (no result: Lipid droplet)
O=S(=O)(c1cnc(Cl)c(Cl)c1)N1CCc2ccccc21	none
CCn1c(SCC(=O)Nc2ccc3c(c2)n(C)c(=O)n3C)nnc1-c1ccncc1	none (no result: TAG inh)
Cc1ccc(CC2(c3ccccc3)NC(=O)NC2=O)cc1 (stereo unspecified)	none (no result: Lipid droplet, 697 NFkB inh, Jurkat NFkB inh)
O=C(N/N=C/c1c(O)ccc2ccccc12)c1cccc(C(F)(F)F)c1	Jurkat NFkB inh 52, Gli-Sufu antag 60 (no result: TAG inh) | Jurkat NFkB conf 74
O=[N+]([O-])c1ccc(Sc2ccc(Cl)c(Cl)c2)nc1	Jurkat NFkB inh 79 (no result: Lipid droplet, TAG inh) | Jurkat NFkB conf inactive
Cc1ccc(NC(=O)c2cc3ccccc3o2)nc1	none (no result: Lipid droplet) | Jurkat NFkB conf inactive
CC1=Nc2cc(C(=O)NCc3ccco3)ccc2Sc2ccc(C)cc21	Lipid droplet inconclusive, Jurkat NFkB inh 51 (no result: TAG inh) | Jurkat NFkB conf inactive
COc1ccc(-c2coc3cc4oc(=O)cc(C)c4cc23)cc1F	none (no result: Lipid droplet, TAG inh)
